Assay results taken from ChEMBL document CHEMBL1152425, “Systematic syntheses of influenza neuraminidase inhibitors: a series of carbosilane dendrimers uniformly functionalized with thioglycoside-type sialic acid moieties” (Bioorg Med Chem, 2009).

How the values were obtained:
[1] = molecular target: Neuraminidase (Influenza A virus (A/Memphis/1/1971(H3N2)), UniProt P03471); assay: Inhibition of human influenza A/Memphis/1/71(H3N2) sialidase by fluorescence spectrophotometry
Method in brief: (§1)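 Influenza A virus suspension in saline (HAU = 26) as sialidase source; mixed with glycodendrimer and 4-MU-Neu5Ac (0.4 mM final) in 20 mM acetate buffer pH 5.2; 37 °C, 30 min; stopped with 100 mM carbonate buffer pH 10.7; released 4-MU fluorescence ex 355/em 460 nm. IC50 read graphically from % inhibition vs concentration, in mM per monomeric sugar unit.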

Neuraminidase = Neuraminidase (Influenza A virus, UniProt B4URF0); assay: Inhibition of human Influenza A virus A/PR/8/34(H1N1) sialidase by fluorescence spectrophotometry; set-up: species or system Influenza A virus (A/Puerto Rico/8/1934(H1N1)); method in brief: as §1
Sequence of Neuraminidase (B4URF0 whole entry): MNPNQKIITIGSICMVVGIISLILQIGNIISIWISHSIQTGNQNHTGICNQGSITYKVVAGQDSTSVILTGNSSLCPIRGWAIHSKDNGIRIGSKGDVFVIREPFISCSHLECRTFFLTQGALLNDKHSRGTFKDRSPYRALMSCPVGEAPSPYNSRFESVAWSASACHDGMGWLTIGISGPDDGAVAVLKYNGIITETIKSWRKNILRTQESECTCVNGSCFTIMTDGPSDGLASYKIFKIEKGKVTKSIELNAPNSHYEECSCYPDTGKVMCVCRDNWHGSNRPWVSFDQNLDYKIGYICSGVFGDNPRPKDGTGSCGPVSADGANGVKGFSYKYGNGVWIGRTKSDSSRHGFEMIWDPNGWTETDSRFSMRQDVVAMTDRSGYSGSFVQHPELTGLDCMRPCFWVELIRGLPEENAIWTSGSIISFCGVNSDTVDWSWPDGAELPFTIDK

Sequence of Neuraminidase (Influenza A virus (A/Memphis/1/1971(H3N2)), UniProt P03471) (P03471 whole entry): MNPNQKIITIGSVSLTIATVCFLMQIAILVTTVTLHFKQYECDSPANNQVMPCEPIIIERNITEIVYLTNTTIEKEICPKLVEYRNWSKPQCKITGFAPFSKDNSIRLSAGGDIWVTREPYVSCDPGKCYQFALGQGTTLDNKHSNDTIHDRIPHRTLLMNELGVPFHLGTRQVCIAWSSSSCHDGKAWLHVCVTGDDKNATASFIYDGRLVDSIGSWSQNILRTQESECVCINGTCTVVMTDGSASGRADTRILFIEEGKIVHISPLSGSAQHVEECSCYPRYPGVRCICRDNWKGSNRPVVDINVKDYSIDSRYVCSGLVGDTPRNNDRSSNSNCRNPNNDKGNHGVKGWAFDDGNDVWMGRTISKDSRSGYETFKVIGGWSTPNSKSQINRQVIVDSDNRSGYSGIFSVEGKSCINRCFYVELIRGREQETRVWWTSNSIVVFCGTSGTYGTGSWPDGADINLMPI

Compound | IC50 [1] [mM] | IC50 (Neuraminidase) [mM]
CC(=O)N[C@H]1[C@H]([C@H](O)[C@H](O)CO)O[C@@](SCCCCCSCCCOCCC[Si](CCCOCCCSCCCCCS[C@]2(C(=O)O)C[C@H](O)[C@@H](NC(C)=O)[C@H]([C@H](O)[C@H](O)CO)O2)(CCCOCCCSCCCCCS[C@]2(C(=O)O)C[C@H](O)[C@@H](NC(C)=O)[C@H]([C@H](O)[C@H](O)CO)O2)CCCOCCCSCCCCCS[C@]2(C(=O)O)C[C@H](O)[C@@H](NC(C)=O)[C@H]([C@H](O)[C@H](O)CO)O2)(C(=O)O)C[C@@H]1O | 5 | 5
CC(=O)N[C@H]1[C@H]([C@H](O)[C@H](O)CO)O[C@@](SCCCCCSCCCCCC(=O)NCCC[Si](CCCNC(=O)CCCCCSCCCCCS[C@]2(C(=O)O)C[C@H](O)[C@@H](NC(C)=O)[C@H]([C@H](O)[C@H](O)CO)O2)(CCCNC(=O)CCCCCSCCCCCS[C@]2(C(=O)O)C[C@H](O)[C@@H](NC(C)=O)[C@H]([C@H](O)[C@H](O)CO)O2)c2ccccc2)(C(=O)O)C[C@@H]1O | 7.1 | 2.7
CC(=O)N[C@H]1[C@H]([C@H](O)[C@H](O)CO)O[C@@](SCCCCCSCCCOCCC[Si](CCCOCCCSCCCCCS[C@]2(C(=O)O)C[C@H](O)[C@@H](NC(C)=O)[C@H]([C@H](O)[C@H](O)CO)O2)(CCCOCCCSCCCCCS[C@]2(C(=O)O)C[C@H](O)[C@@H](NC(C)=O)[C@H]([C@H](O)[C@H](O)CO)O2)CCC[Si](C)(C)CCC[Si](CCCOCCCSCCCCCS[C@]2(C(=O)O)C[C@H](O)[C@@H](NC(C)=O)[C@H]([C@H](O)[C@H](O)CO)O2)(CCCOCCCSCCCCCS[C@]2(C(=O)O)C[C@H](O)[C@@H](NC(C)=O)[C@H]([C@H](O)[C@H](O)CO)O2)CCCOCCCSCCCCCS[C@]2(C(=O)O)C[C@H](O)[C@@H](NC(C)=O)[C@H]([C@H](O)[C@H](O)CO)O2)(C(=O)O)C[C@@H]1O | 1.25 | 5
CC(=O)N[C@H]1[C@H]([C@H](O)[C@H](O)CO)O[C@@](SCCCCCSCCCCCC(=O)NCCC[Si](CCCNC(=O)CCCCCSCCCCCS[C@]2(C(=O)O)C[C@H](O)[C@@H](NC(C)=O)[C@H]([C@H](O)[C@H](O)CO)O2)(CCCNC(=O)CCCCCSCCCCCS[C@]2(C(=O)O)C[C@H](O)[C@@H](NC(C)=O)[C@H]([C@H](O)[C@H](O)CO)O2)CCC[Si](CCC[Si](CCCNC(=O)CCCCCSCCCCCS[C@]2(C(=O)O)C[C@H](O)[C@@H](NC(C)=O)[C@H]([C@H](O)[C@H](O)CO)O2)(CCCNC(=O)CCCCCSCCCCCS[C@]2(C(=O)O)C[C@H](O)[C@@H](NC(C)=O)[C@H]([C@H](O)[C@H](O)CO)O2)CCCNC(=O)CCCCCSCCCCCS[C@]2(C(=O)O)C[C@H](O)[C@@H](NC(C)=O)[C@H]([C@H](O)[C@H](O)CO)O2)(CCC[Si](CCCNC(=O)CCCCCSCCCCCS[C@]2(C(=O)O)C[C@H](O)[C@@H](NC(C)=O)[C@H]([C@H](O)[C@H](O)CO)O2)(CCCNC(=O)CCCCCSCCCCCS[C@]2(C(=O)O)C[C@H](O)[C@@H](NC(C)=O)[C@H]([C@H](O)[C@H](O)CO)O2)CCCNC(=O)CCCCCSCCCCCS[C@]2(C(=O)O)C[C@H](O)[C@@H](NC(C)=O)[C@H]([C@H](O)[C@H](O)CO)O2)CCC[Si](CCCNC(=O)CCCCCSCCCCCS[C@]2(C(=O)O)C[C@H](O)[C@@H](NC(C)=O)[C@H]([C@H](O)[C@H](O)CO)O2)(CCCNC(=O)CCCCCSCCCCCS[C@]2(C(=O)O)C[C@H](O)[C@@H](NC(C)=O)[C@H]([C@H](O)[C@H](O)CO)O2)CCCNC(=O)CCCCCSCCCCCS[C@]2(C(=O)O)C[C@H](O)[C@@H](NC(C)=O)[C@H]([C@H](O)[C@H](O)CO)O2)(C(=O)O)C[C@@H]1O | – | 7.2
CC(=O)N[C@H]1[C@H]([C@H](O)[C@H](O)CO)O[C@@](SCCCCCSCCCOCCC[Si](CCCOCCCSCCCCCS[C@]2(C(=O)O)C[C@H](O)[C@@H](NC(C)=O)[C@H]([C@H](O)[C@H](O)CO)O2)(CCCOCCCSCCCCCS[C@]2(C(=O)O)C[C@H](O)[C@@H](NC(C)=O)[C@H]([C@H](O)[C@H](O)CO)O2)c2ccccc2)(C(=O)O)C[C@@H]1O | 5 | 5
CC(=O)N[C@H]1[C@H]([C@H](O)[C@H](O)CO)O[C@@](SCCCCCSCCC[Si](CCCSCCCCCS[C@]2(C(=O)O)C[C@H](O)[C@@H](NC(C)=O)[C@H]([C@H](O)[C@H](O)CO)O2)(CCCSCCCCCS[C@]2(C(=O)O)C[C@H](O)[C@@H](NC(C)=O)[C@H]([C@H](O)[C@H](O)CO)O2)CCC[Si](CCC[Si](CCCSCCCCCS[C@]2(C(=O)O)C[C@H](O)[C@@H](NC(C)=O)[C@H]([C@H](O)[C@H](O)CO)O2)(CCCSCCCCCS[C@]2(C(=O)O)C[C@H](O)[C@@H](NC(C)=O)[C@H]([C@H](O)[C@H](O)CO)O2)CCCSCCCCCS[C@]2(C(=O)O)C[C@H](O)[C@@H](NC(C)=O)[C@H]([C@H](O)[C@H](O)CO)O2)(CCC[Si](CCCSCCCCCS[C@]2(C(=O)O)C[C@H](O)[C@@H](NC(C)=O)[C@H]([C@H](O)[C@H](O)CO)O2)(CCCSCCCCCS[C@]2(C(=O)O)C[C@H](O)[C@@H](NC(C)=O)[C@H]([C@H](O)[C@H](O)CO)O2)CCCSCCCCCS[C@]2(C(=O)O)C[C@H](O)[C@@H](NC(C)=O)[C@H]([C@H](O)[C@H](O)CO)O2)CCC[Si](CCCSCCCCCS[C@]2(C(=O)O)C[C@H](O)[C@@H](NC(C)=O)[C@H]([C@H](O)[C@H](O)CO)O2)(CCCSCCCCCS[C@]2(C(=O)O)C[C@H](O)[C@@H](NC(C)=O)[C@H]([C@H](O)[C@H](O)CO)O2)CCCSCCCCCS[C@]2(C(=O)O)C[C@H](O)[C@@H](NC(C)=O)[C@H]([C@H](O)[C@H](O)CO)O2)(C(=O)O)C[C@@H]1O | 7 | 5
CC(=O)N[C@H]1[C@H]([C@H](O)[C@H](O)CO)O[C@@](SCCCCCSCCCOCCC[Si](CCCOCCCSCCCCCS[C@]2(C(=O)O)C[C@H](O)[C@@H](NC(C)=O)[C@H]([C@H](O)[C@H](O)CO)O2)(CCCOCCCSCCCCCS[C@]2(C(=O)O)C[C@H](O)[C@@H](NC(C)=O)[C@H]([C@H](O)[C@H](O)CO)O2)CCC[Si](CCC[Si](CCCOCCCSCCCCCS[C@]2(C(=O)O)C[C@H](O)[C@@H](NC(C)=O)[C@H]([C@H](O)[C@H](O)CO)O2)(CCCOCCCSCCCCCS[C@]2(C(=O)O)C[C@H](O)[C@@H](NC(C)=O)[C@H]([C@H](O)[C@H](O)CO)O2)CCCOCCCSCCCCCS[C@]2(C(=O)O)C[C@H](O)[C@@H](NC(C)=O)[C@H]([C@H](O)[C@H](O)CO)O2)(CCC[Si](CCCOCCCSCCCCCS[C@]2(C(=O)O)C[C@H](O)[C@@H](NC(C)=O)[C@H]([C@H](O)[C@H](O)CO)O2)(CCCOCCCSCCCCCS[C@]2(C(=O)O)C[C@H](O)[C@@H](NC(C)=O)[C@H]([C@H](O)[C@H](O)CO)O2)CCCOCCCSCCCCCS[C@]2(C(=O)O)C[C@H](O)[C@@H](NC(C)=O)[C@H]([C@H](O)[C@H](O)CO)O2)CCC[Si](CCCOCCCSCCCCCS[C@]2(C(=O)O)C[C@H](O)[C@@H](NC(C)=O)[C@H]([C@H](O)[C@H](O)CO)O2)(CCCOCCCSCCCCCS[C@]2(C(=O)O)C[C@H](O)[C@@H](NC(C)=O)[C@H]([C@H](O)[C@H](O)CO)O2)CCCOCCSCCCCCS[C@]2(C(=O)O)C[C@H](O)[C@@H](NC(C)=O)[C@H]([C@H](O)[C@H](O)CO)O2)(C(=O)O)C[C@@H]1O | 6.5 | 6.4
CC(=O)N[C@H]1[C@H]([C@H](O)[C@H](O)CO)O[C@@](SCCCCCSCCCCCC(=O)NCCC[Si](CCCNC(=O)CCCCCSCCCCCS[C@]2(C(=O)O)C[C@H](O)[C@@H](NC(C)=O)[C@H]([C@H](O)[C@H](O)CO)O2)(CCCNC(=O)CCCCCSCCCCCS[C@]2(C(=O)O)C[C@H](O)[C@@H](NC(C)=O)[C@H]([C@H](O)[C@H](O)CO)O2)CCCNC(=O)CCCCCSCCCCCS[C@]2(C(=O)O)C[C@H](O)[C@@H](NC(C)=O)[C@H]([C@H](O)[C@H](O)CO)O2)(C(=O)O)C[C@@H]1O | 8.8 | 4.8
CC(=O)N[C@H]1[C@H]([C@H](O)[C@H](O)CO)O[C@@](SCCCCCSCCCCCC(=O)NCCC[Si](CCCNC(=O)CCCCCSCCCCCS[C@]2(C(=O)O)C[C@H](O)[C@@H](NC(C)=O)[C@H]([C@H](O)[C@H](O)CO)O2)(CCCNC(=O)CCCCCSCCCCCS[C@]2(C(=O)O)C[C@H](O)[C@@H](NC(C)=O)[C@H]([C@H](O)[C@H](O)CO)O2)CCC[Si](C)(C)CCC[Si](CCCNC(=O)CCCCCSCCCCCS[C@]2(C(=O)O)C[C@H](O)[C@@H](NC(C)=O)[C@H]([C@H](O)[C@H](O)CO)O2)(CCCNC(=O)CCCCCSCCCCCS[C@]2(C(=O)O)C[C@H](O)[C@@H](NC(C)=O)[C@H]([C@H](O)[C@H](O)CO)O2)CCCNC(=O)CCCCCSCCCCCS[C@]2(C(=O)O)C[C@H](O)[C@@H](NC(C)=O)[C@H]([C@H](O)[C@H](O)CO)O2)(C(=O)O)C[C@@H]1O | 8.1 | 2.8
